Data published in ChEMBL document CHEMBL1153617, “Synthesis of new acridines and hydrazones derived from cyclic beta-diketone for cytotoxic and antiviral evaluation” (2009).

What was measured:
Set-up in all cases: scale not given: the % may be the effect or the level left
Hepatovirus A [1] = assay: Antiviral activity against HAV MBB in human HepG2 cells assessed as reduction in viral titer at 20 ug/ml by plaque reduction assay; assay type: functional, Human hepatitis A virus Hu/Northern Africa/MBB/1978
Outline: (§1)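 HAV pre-mixed with compound (10 or 20 µg/10⁵ cells; virus at 10⁴ PFU/ml final), held overnight at 4 °C. Mixture inoculated onto HepG2 monolayers grown 2 days at 37 °C, then 1 h contact. Overlay of MEM with 1% agarose, incubated at 37 °C until plaques formed. Formalin-fixed, crystal violet-stained. Plaques counted; % reduction calculated against untreated virus control.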

Hepatovirus A [2] = assay: Antiviral activity against HAV MBB in human HepG2 cells assessed as reduction in viral titer at 10 ug/ml by plaque reduction assay; assay type: functional, Human hepatitis A virus Hu/Northern Africa/MBB/1978; outline: as §1
HepG2 = assay: Cytotoxicity against human HepG2 cells assessed as reduction in cell growth at 10 umol/ml after 24 hrs by MTT assay relative to control; assay type: functional
Outline: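 HepG2 grown in RPMI-1640 with 10% FCS. Cells taken at ~80% confluence, seeded 3×10³/well, incubated overnight at 37 °C, 5% CO₂. Compound exposure 24 h. Then PBS wash and MTT (0.5 mg/ml) for 4 h. Crystals dissolved in DMSO, OD read at 570 nm (reference 690 nm). Reported as % reduction in cell growth versus untreated control.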

| Compound | Activity (Hepatovirus A [1]) [%] | Activity (Hepatovirus A [2]) [%] | Activity (HepG2) [%] |
| --- | --- | --- | --- |
| CC1(C)CC(=O)C=C(NCc2nnc(Nc3ccccc3)s2)C1 | 49 | 45.2 | – |
| CC1(C)CC(=O)C=C(NCC(=O)N/N=C\c2ccc(O)cc2)C1 | 15 | 9.4 | 40.32 |
| CC1(C)CC(=O)C=C(NCC(=O)N/N=C\c2ccc(Br)cc2)C1 | 27.3 | 43.3 | 40.06 |
| COc1ccc(/C=N\NC(=O)CNC2=CC(=O)CC(C)(C)C2)cc1 | 36.2 | 24.5 | 16.99 |
| CC1(C)CC(=O)C=C(NCC(=O)NNC(=S)Nc2ccccc2)C1 | 39.6 | 18.8 | 54.84 |
| CCOC(=O)CN1C2=C(C(=O)CC(C)(C)C2)C(c2ccc(O)cc2)C2=C1CC(C)(C)CC2=O | 48.1 | 30.1 | 54.7 |
| CCOC(=O)CN1C2=C(C(=O)CC(C)(C)C2)C(c2ccc(OC)cc2)C2=C1CC(C)(C)CC2=O | 45.2 | 24.5 | 37.99 |
| CC1(C)CC(=O)C=C(NCC(=O)NN)C1 | 34.9 | 33.9 | 57.4 |
| CCOC(=O)CNC1=CC(=O)CC(C)(C)C1 | 15 | 5.6 | 50 |
| CC1(C)CC(=O)C=C(NCC(=O)N/N=C\c2ccc(Cl)cc2)C1 | 60.3 | 57.5 | – |
| CC1(C)CC(=O)C=C(NCC(=O)NNC(=O)NCCCl)C1 | 40.5 | 42.4 | 58.29 |
| CCOC(=O)CN1C2=C(C(=O)CC(C)(C)C2)C(c2ccc(Cl)cc2)C2=C1CC(C)(C)CC2=O | 47.1 | 30.1 | 54.14 |
| CCOC(=O)CN1C2=C(C(=O)CC(C)(C)C2)C(c2ccccc2)C2=C1CC(C)(C)CC2=O | 60.3 | 37.7 | 3.32 |
| CCOC(=O)CN1C2=C(C(=O)CC(C)(C)C2)C(c2ccc(Br)cc2)C2=C1CC(C)(C)CC2=O | 52.8 | 47.1 | 49.17 |
| CC1(C)CC(=O)C=C(NCc2nnc(S)n2-c2ccccc2)C1 | 30.1 | 28.3 | 35.64 |
| CC1(C)CC(=O)C=C(NCC(=O)N/N=C\c2ccc([N+](=O)[O-])cc2)C1 | 43.3 | 39.6 | – |
| CC1(C)CC(=O)C=C(NCC(=O)N/N=C\c2ccccc2)C1 | 58.4 | 56.6 | – |
| NC12CC3CC(CC(C3)C1)C2 [AMANTADINE] | 45.2 | 30.1 | – |
